Activity calls are given as the source filed them. The rule behind the calls is not given here.
What was measured:
[1] = Toxicity in Swiss albino mouse assessed as clinical changes at 50 mg/kg, ip; format: organism-based; conditions: in vivo
[2] = test system: Protein cereblon/Epidermal growth factor receptor (Homo sapiens), P00533+Q96SW2 [L858R]; assay: Protac activity at CRBN/EGFR L858R mutant in human H3255 cells assessed as induction of EGFR degradation at 100 nM measured after 8 hrs in presence of CRBN E3 ligase binder thalidomide by Western blot analysis; format: cell-based
[3] = test system: Protein cereblon/Epidermal growth factor receptor (Homo sapiens), P00533+Q96SW2 [L858R]; assay: Protac activity at CRBN/EGFR L858R mutant in human H3255 cells assessed as induction of EGFR degradation at 0.1 to 1 uM incubated for 8 hrs in absence of FBS by Western blot analysis; format: cell-based
[4] = test system: Protein cereblon/Epidermal growth factor receptor (Homo sapiens), P00533+Q96SW2 [UNDEFINED MUTATION]; assay: Reversible protac activity at CRBN/EGFR exon 19 deletion mutant in human HCC827 cells assessed as recovery of EGFR degradation at 100 nM preincubated for 12 hrs followed by compound washout and measured after 24 hrs by Western blot analysis; format: cell-based
In short: (§1)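 Cells were serum-starved 8 h, then given degrader for 12 h. They were washed three times with PBS and harvested at the indicated time points after washout. EGFR, p-EGFR and p-AKT were read by Western blot.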

NCI-H3255 [5] = assay: Antiproliferative activity against human H3255 cells measured after 3 days by CCK8 assay; format: functional, cell-based
In short: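 H3255 cells seeded 4000/well the night before, then exposed to serial dilutions for 3 days. Growth read by Cell Counting Kit-8; three independent experiments. IC50 from nonlinear regression (log inhibitor vs response, variable slope).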

HCC827 [6] = assay: Down regulation of NELFE expression in human HCC827 cells at 100 nM measured after 16 hrs by LC-MS analysis; format: functional, cell-based
In short: (§2)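 HCC-827 cells serum-starved 8 h, then treated at 100 nM for 16 h. Collected for label-free quantitative LC–MS proteomics; LFQ intensity compared between treated and control groups; three independent experiments.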

[7] = test system: Protein cereblon/Epidermal growth factor receptor (Homo sapiens), P00533+Q96SW2 [L858R]; assay: Protac activity at CRBN/EGFR L858R mutant in human H3255 cells assessed as induction of EGFR degradation treated 8 hrs post serum starvation measured after 16 hrs by Western blot analysis; format: cell-based
[8] = test system: Protein cereblon/Epidermal growth factor receptor (Homo sapiens), P00533+Q96SW2 [L858R]; assay: Protac activity at CRBN/EGFR L858R mutant in human H3255 cells assessed as induction of EGFR degradation at >=50 nM treated 8 hrs post serum starvation measured after 16 hrs by Western blot analysis relative to control; format: cell-based
In short: (§3)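 Cultured to 80% confluence in RPMI/1640 with 20% FBS at 37 °C and 5% CO2, then switched to serum-free medium for 8 h. Degraders were added over a concentration range up to 10 μM for 16 h, with gefitinib at 1 μM as reference. Lysates in Laemmli buffer were immunoblotted for EGFR, p-EGFR and p-AKT. DC50 came from band quantification by nonlinear regression (variable slope).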

[9] = test system: Protein cereblon/Epidermal growth factor receptor (Homo sapiens), P00533+Q96SW2 [UNDEFINED MUTATION]; assay: Protac activity at CRBN/EGFR exon 19 deletion mutant in human HCC827 cells assessed as reduction in EGFR autophosphorylation up to 10 uM treated 8 hrs post serum starvation measured after 16 hrs by Western blot analysis; format: cell-based; in short: as §3
[10] = test system: Protein cereblon/Epidermal growth factor receptor (Homo sapiens), P00533+Q96SW2 [L858R]; assay: Protac activity at CRBN/EGFR L858R mutant in human H3255 cells assessed as reduction in AKT phosphorylation up to 10 uM treated 8 hrs post serum starvation measured after 16 hrs by Western blot analysis; format: cell-based; in short: as §3
[11] = test system: Protein cereblon/Epidermal growth factor receptor (Homo sapiens), P00533+Q96SW2 [L858R]; assay: Reversible protac activity at CRBN/EGFR L858R mutant in human H3255 cells assessed as recovery of EGFR phosphorylation at 100 nM preincubated for 12 hrs followed by compound washout and measured up to 48 hrs by Western blot analysis; format: cell-based; in short: as §1
[12] = test system: Protein cereblon/Epidermal growth factor receptor (Homo sapiens), P00533+Q96SW2 [UNDEFINED MUTATION]; assay: Reversible protac activity at CRBN/EGFR exon 19 deletion mutant in human HCC827 cells assessed as recovery of AKT phosphorylation at 100 nM preincubated for 12 hrs followed by compound washout and measured after 48 hrs by Western blot analysis
[13] = test system: Protein cereblon/Epidermal growth factor receptor (Homo sapiens), P00533+Q96SW2 [UNDEFINED MUTATION]; assay: Reversible protac activity at CRBN/EGFR exon 19 deletion mutant in human HCC827 cells assessed as recovery of EGFR phosphorylation at 100 nM preincubated for 12 hrs followed by compound washout and measured after 24 hrs by Western blot analysis; format: cell-based; in short: as §1
[14] = biological target: T1, Epidermal growth factor receptor (Homo sapiens, UniProt P00533); assay: Induction of wild-type EGFR degradation in human OVCAR8 cells at up to 10 uM treated 8 hrs post serum starvation measured after 16 hrs by Western blot analysis; format: cell-based
[15] = test system: Protein cereblon/Epidermal growth factor receptor (Homo sapiens), P00533+Q96SW2 [L858R]; assay: Protac activity at CRBN/EGFR L858R mutant in human H3255 cells assessed as induction of EGFR degradation at 10 uM treated 8 hrs post serum starvation measured after 16 hrs by Western blot analysis; format: cell-based; in short: as §3
[16] = test system: Protein cereblon/Epidermal growth factor receptor (Homo sapiens), P00533+Q96SW2 [UNDEFINED MUTATION]; assay: Protac activity at CRBN/EGFR exon 19 deletion mutant in human HCC827 cells assessed as induction of EGFR degradation at 10 uM treated 8 hrs post serum starvation measured after 16 hrs by Western blot analysis relative to control; format: cell-based; in short: as §3
NCI-H3255 [17] = assay: Effect on AKT level in human H3255 cells up to 10 uM treated 8 hrs post serum starvation measured after 16 hrs by Western blot analysis; format: ADME, cell-based; conditions: nci-h3255, 16 h
[18] = test system: Protein cereblon/Epidermal growth factor receptor (Homo sapiens), P00533+Q96SW2 [L858R]; assay: Protac activity at CRBN/EGFR L858R mutant in human H3255 cells assessed as reduction in EGFR autophosphorylation up to 10 uM treated 8 hrs post serum starvation measured after 16 hrs by Western blot analysis; format: cell-based; in short: as §3
[19] = test system: Protein cereblon/Epidermal growth factor receptor (Homo sapiens), P00533+Q96SW2 [UNDEFINED MUTATION]; assay: Protac activity at CRBN/EGFR exon 19 deletion mutant in human HCC827 cells assessed as reduction in AKT phosphorylation up to 10 uM treated 8 hrs post serum starvation measured after 16 hrs by Western blot analysis; format: cell-based; in short: as §3
[20] = test system: Protein cereblon/Epidermal growth factor receptor (Homo sapiens), P00533+Q96SW2 [L858R]; assay: Protac activity at CRBN/EGFR L858R mutant in human H3255 cells assessed as induction of EGFR degradation at 100 nM measured after 8 hrs in presence of neddylation inhibitor MLN4924 by Western blot analysis; format: cell-based
HCC827 [21] = assay: Up regulation of HMGCS1 expression in human HCC827 cells at 100 nM measured after 16 hrs by LC-MS analysis; format: functional, cell-based; in short: as §2
[22] = biological target: T1, Epidermal growth factor receptor; assay: Induction of wild-type EGFR degradation in human H1299 cells at up to 10 uM treated 8 hrs post serum starvation measured after 16 hrs by Western blot analysis; format: cell-based
[23] = test system: Protein cereblon/Epidermal growth factor receptor (Homo sapiens), P00533+Q96SW2 [UNDEFINED MUTATION]; assay: Protac activity at CRBN/EGFR exon 19 deletion mutant in human HCC827 cells assessed as induction of EGFR degradation at up to 1 uM treated 8 hrs post serum starvation measured after 16 hrs by Western blot analysis; format: cell-based
[24] = test system: Protein cereblon/Epidermal growth factor receptor (Homo sapiens), P00533+Q96SW2 [L858R]; assay: Protac activity at CRBN/EGFR L858R mutant in human H3255 cells assessed as induction of EGFR degradation at 100 nM measured after 8 hrs in presence of EGFR inhibitor gefitinib by Western blot analysis; format: cell-based
[25] = test system: Protein cereblon/Epidermal growth factor receptor (Homo sapiens), P00533+Q96SW2 [UNDEFINED MUTATION]; assay: Protac activity at CRBN/EGFR exon 19 deletion mutant in human HCC827 cells assessed as induction of EGFR degradation at 100 nM treated 8 hrs post serum starvation measured after 12 hrs by Western blot analysis relative to control; format: cell-based
In short: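 After 8 h serum starvation, cells got 100 nM degrader and were collected at serial time points for Western blot of EGFR and downstream signaling.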

Chain of Protein cereblon/Epidermal growth factor receptor (Homo sapiens), P00533+Q96SW2 [UNDEFINED MUTATION] (P00533 whole entry, looked up, stated change not applied): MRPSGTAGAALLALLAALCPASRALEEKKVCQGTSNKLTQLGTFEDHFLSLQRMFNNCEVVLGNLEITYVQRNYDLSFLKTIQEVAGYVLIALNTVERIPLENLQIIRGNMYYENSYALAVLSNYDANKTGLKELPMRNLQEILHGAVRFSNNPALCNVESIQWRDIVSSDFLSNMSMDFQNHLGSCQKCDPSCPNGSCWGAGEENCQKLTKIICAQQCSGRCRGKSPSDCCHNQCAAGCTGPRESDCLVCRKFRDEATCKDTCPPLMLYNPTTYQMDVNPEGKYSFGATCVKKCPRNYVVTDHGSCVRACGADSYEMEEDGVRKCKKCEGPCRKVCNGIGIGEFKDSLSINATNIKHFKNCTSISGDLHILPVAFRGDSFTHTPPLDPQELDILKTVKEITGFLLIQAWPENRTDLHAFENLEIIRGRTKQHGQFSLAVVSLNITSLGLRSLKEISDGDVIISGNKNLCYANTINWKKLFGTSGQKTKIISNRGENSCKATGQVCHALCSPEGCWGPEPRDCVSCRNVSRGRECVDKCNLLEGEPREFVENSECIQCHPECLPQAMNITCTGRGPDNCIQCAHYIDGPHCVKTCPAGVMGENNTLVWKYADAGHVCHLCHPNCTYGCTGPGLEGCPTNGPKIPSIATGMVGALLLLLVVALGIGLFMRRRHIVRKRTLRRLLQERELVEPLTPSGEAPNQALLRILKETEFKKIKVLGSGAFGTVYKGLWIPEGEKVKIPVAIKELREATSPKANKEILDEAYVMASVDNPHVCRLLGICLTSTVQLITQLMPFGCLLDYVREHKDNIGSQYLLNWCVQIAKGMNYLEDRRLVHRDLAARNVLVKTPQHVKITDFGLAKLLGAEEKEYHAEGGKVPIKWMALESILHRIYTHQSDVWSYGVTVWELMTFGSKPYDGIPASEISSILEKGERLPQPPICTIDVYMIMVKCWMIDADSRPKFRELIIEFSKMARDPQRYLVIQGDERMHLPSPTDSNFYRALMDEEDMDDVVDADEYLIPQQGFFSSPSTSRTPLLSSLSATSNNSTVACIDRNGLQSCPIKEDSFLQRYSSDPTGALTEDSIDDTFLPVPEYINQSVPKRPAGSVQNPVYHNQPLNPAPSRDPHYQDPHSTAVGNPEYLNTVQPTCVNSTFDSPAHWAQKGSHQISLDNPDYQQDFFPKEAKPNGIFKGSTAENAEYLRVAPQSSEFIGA
Chain of Protein cereblon/Epidermal growth factor receptor (Homo sapiens), P00533+Q96SW2 [UNDEFINED MUTATION] (Q96SW2 whole entry, looked up, stated change not applied): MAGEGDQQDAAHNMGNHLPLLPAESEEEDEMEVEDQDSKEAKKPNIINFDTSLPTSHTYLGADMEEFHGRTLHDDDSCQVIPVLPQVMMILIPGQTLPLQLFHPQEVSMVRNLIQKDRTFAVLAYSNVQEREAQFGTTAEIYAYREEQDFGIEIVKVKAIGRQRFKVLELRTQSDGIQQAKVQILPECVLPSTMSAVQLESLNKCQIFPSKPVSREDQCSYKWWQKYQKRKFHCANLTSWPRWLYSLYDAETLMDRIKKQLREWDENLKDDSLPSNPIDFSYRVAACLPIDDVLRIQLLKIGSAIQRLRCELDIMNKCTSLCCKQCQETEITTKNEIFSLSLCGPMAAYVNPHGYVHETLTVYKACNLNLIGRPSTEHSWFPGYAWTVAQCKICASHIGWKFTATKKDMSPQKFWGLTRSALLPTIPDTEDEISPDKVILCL
T1 sequence (P00533 whole entry): as the sequence (P00533 whole entry, looked up, stated change not applied) above

Question: What does the source list for `COc1cc2ncnc(Nc3ccc(F)c(Cl)c3)c2cc1OCCCN1CCN(CCC(=O)NCCCCCCCCOc2cccc3c2C(=O)N(C2CCC(=O)NC2=O)C3=O)CC1` (stereo not given)?
Answer: Activity [1]: Non-Toxic; Activity [2]: inactive; Activity [3]: Active; Activity [4]: Active; Activity (NCI-H3255 [5]): Active; Activity (HCC827 [6]): Active; Activity [7]: Dose-dependent effect; %max [8]: > 95%; Activity [9]: Active; Activity [10]: Active; Activity [11]: Active; Activity [12]: Active; Activity [13]: Active; Activity [14]: Not Active; Activity [15]: Active; Activity [16]: inactive; Activity (NCI-H3255 [17]): Non-Toxic; Activity [18]: Active; Activity [19]: Active; Activity [20]: inactive; Activity (HCC827 [21]): Active; Activity [22]: Not Active; Activity [23]: Active; Activity [24]: inactive; Activity [25]: 100%
